Laboratory results reported in ChEMBL document CHEMBL4265989, “ω-Hydroxylation of α-tocopheryl quinone reveals a dual function for cytochrome P450-4F2 in vitamin E metabolism” (Bioorg Med Chem, 2018).

How the values were obtained:
Assay type in all cases: ADME
Cytochrome P450 4F2 [1] = molecular target: T1, Cytochrome P450 4F2 (Homo sapiens, UniProt P78329); experiment: Drug level in human liver microsomes treated with BSA bound d6-alpha-tocopheryl quinone assessed as CYP4F2-mediated compound formation at 4.4 mM preincubated for 10 mins followed by NADPH addition measured after 20 mins by LS-MS analysis
T1 sequence (P78329 whole entry): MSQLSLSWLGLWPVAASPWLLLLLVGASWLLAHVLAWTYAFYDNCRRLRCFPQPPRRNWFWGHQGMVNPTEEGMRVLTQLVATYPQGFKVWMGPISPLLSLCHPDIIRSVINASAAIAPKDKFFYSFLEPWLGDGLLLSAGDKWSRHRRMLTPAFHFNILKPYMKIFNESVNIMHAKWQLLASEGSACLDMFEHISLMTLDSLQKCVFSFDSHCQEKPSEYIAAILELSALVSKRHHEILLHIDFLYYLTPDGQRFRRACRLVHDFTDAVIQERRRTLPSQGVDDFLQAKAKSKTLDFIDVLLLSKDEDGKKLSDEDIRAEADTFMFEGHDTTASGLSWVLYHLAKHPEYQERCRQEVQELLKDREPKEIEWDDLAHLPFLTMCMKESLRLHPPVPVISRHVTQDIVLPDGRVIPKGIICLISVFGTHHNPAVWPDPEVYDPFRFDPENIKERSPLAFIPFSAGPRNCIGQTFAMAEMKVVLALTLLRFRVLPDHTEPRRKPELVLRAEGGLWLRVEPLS
How it was run: (§1)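 Pooled human liver microsomes (20 mg/ml protein) in 100 mM KH2PO4 pH 7.2. d6-αTQ–BSA complex added from a 4.4 mM stock. Preincubated 10 min at 37 °C, then NADPH added to 1 mM final (NAD at 1 mM if used); 20 min at 37 °C, then chilled on ice. d0-ω-hydroxy-αTQ added as internal standard, extracted with ethyl acetate then hexanes:MTBE. Read-out by positive-ion C18 LC-MS.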

Cytochrome P450 4F2 [2] = molecular target: T1, Cytochrome P450 4F2; experiment: Drug level in human liver microsomes treated with BSA bound d6-alpha-tocopheryl quinone assessed as CYP4F2-mediated compound formation by measuring compound retention time at 4.4 mM preincubated for 10 mins followed by NADPH addition measured after 20 mins by LS-MS analysis; how it was run: as §1
Cytochrome P450 4F2 [3] = molecular target: T1, Cytochrome P450 4F2; experiment: (§2) Drug level assessed as recombinant human CYP4F2 expressed in insect cell microsomes-mediated compound formation by measuring compound retention time treated with BSA bound d6-alpha-tocopheryl quinone at 10 uM preincubated for 10 mins followed by NADPH addition measured after 20 mins in presence of recombinant human CYP reductase and cytochrome b5 by LS-MS analysis; settings: recombinant enzyme
How it was run: (§3)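 Insect cell microsomes co-expressing recombinant human CYP4F2, cytochrome b5 and NADPH P450 reductase (100 pmol CYP/mL) in 100 mM KH2PO4 pH 7.2 with d6-αTQ–BSA complex (10 μM). Preincubated 10 min at 37 °C, then NADPH added to 1 mM final; 20 min at 37 °C, then chilled on ice. Internal standard d0-ω-hydroxy-αTQ added, extracted with ethyl acetate then hexanes:MTBE. Products identified by reversed-phase C18 LC-MS retention time and mass spectra.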

Cytochrome P450 4F2 [4] = molecular target: T1, Cytochrome P450 4F2; experiment: as §2, with “formation” for “formation by measuring compound retention time”; settings: recombinant enzyme; how it was run: as §3

For [2H]C([2H])([2H])C1=C(C)C(=O)C(CC[C@](C)(O)CCC[C@H](C)CCC[C@H](C)CCCC(C)CO)=C(C([2H])([2H])[2H])C1=O (stereo not given in full), the Drug metabolism (Cytochrome P450 4F2 [1]) was “Metabolite_Detected”, the Retention_time (Cytochrome P450 4F2 [2]) was 8.8 min and the Retention_time (Cytochrome P450 4F2 [3]) was 8.8 min. The Drug metabolism (Cytochrome P450 4F2 [4]) was “Metabolite_Detected”.
With [2H]C([2H])([2H])C1=C(C)C(=O)C(CC[C@](C)(O)CCC[C@H](C)CCC[C@H](C)CCCC(C)C(=O)O)=C(C([2H])([2H])[2H])C1=O (stereo not given in full) the Drug metabolism (Cytochrome P450 4F2 [1]) was “Metabolite_Detected”, the Retention_time (Cytochrome P450 4F2 [2]) was 7.1 min and the Retention_time (Cytochrome P450 4F2 [3]) was 7.42 min. The Drug metabolism (Cytochrome P450 4F2 [4]) was “Metabolite_Detected”.
[2H]C([2H])([2H])C1=C(C)C(=O)C(CC[C@](C)(O)CCC[C@H](C)CCC[C@H](C)CCCC(C)C)=C(C([2H])([2H])[2H])C1=O was tested, and the Drug metabolism (Cytochrome P450 4F2 [1]) was “Metabolite_Detected” and the Retention_time (Cytochrome P450 4F2 [2]) was 11.87 min.
